Source: the EternaBench riboswitch data

System: MS2 coat protein
Assay: apparent Kd, MS2 coat protein; higher = weaker binding; RNA-MaP array; FMN 200 µM where present
In short: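 Designs were transcribed by stalled E. coli RNA polymerase on Illumina sequencing-chip clusters. They were titrated with SNAP-549-labelled MS2 coat protein from 0.7 or 1.5 nM, doubling to 3 µM, in 100 mM Tris-HCl pH 7.5, 80 mM KCl, 4 mM MgCl2, BSA, DTT, yeast tRNA and Tween-20, without and then with constant ligand. The apparent Kd is the median of filtered per-cluster fits after normalisation of green signal to red-channel RNA signal and control-cluster median Fmax.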

[1] = designed as: ON switch for flavin mononucleotide, no ligand
[2] = ligand present: flavin mononucleotide, designed as: ON switch for flavin mononucleotide
[3] = designed as: OFF switch for flavin mononucleotide, no ligand
[4] = ligand present: flavin mononucleotide, designed as: OFF switch for flavin mononucleotide

| Sequence | apparent Kd [1] | apparent Kd [2] | apparent Kd [3] | apparent Kd [4] |
| --- | --- | --- | --- | --- |
| GCCGUGAUAGCAGGAUAUGCUCCGGUUGCUCAUACAUGAGGAUCACCCAUGUCACGUGCGGUGGUGCAGAAGGGUUGAAGCGAU | 0.764 µM | 0.209 µM | – | – |
| ACUAUACGAGGAUAUACUGUCAGUACUCAGAGAUUAAUGUGACAUGAGGAUCACCCAUGUAGAAGGCGUUUACU | – | – | 0.0319 µM | 0.0353 µM |
| UGUGCGUAUGUGAGGAUAUGCUGGUCCUUGGAUCGGCAGAAGGCACAUGAGGAUCACCCAUGUGGUGUCGUACU | – | – | 0.483 µM | 0.0266 µM |
| GGUGGACAUGAGGAUCACCCAUGUGAGGAUAUCGGCUGGCUAGCGGCGGAUGGCUUCUCGAGAAGGCGCAUUGU | – | – | 0.0864 µM | 0.075 µM |
| GCAGGUUAAGUAAGGAUAUACCUCUGGAAACAGAGGUAGAAGGUACAUGAGGAUCACCCAUGUUUCUCUUCUGC | – | – | 0.0173 µM | 0.0457 µM |
| CAGCGAAAGUAGAAGGCAGUACUGUUACAGUACUGAGGAUAUACAUGAGGAUCACCCAUGUAAUAAAGCUGGAAAUAUAUAAUU | – | – | 0.00641 µM | 0.00733 µM |
| CCCAAACUUGGGCUUGGUGGUGCAUAGGAUAUCCUUGAACAUGAGGAUCACCCAUGUACAACUGUGGAGAAGGGUGCAGGGCCU | 0.372 µM | 0.111 µM | – | – |
| AGCUAGUCAGGAUAUGCGUGAAGAAUAAAACAAAUAACAACGCAGAAGGGACAUGAGGAUCACCCAUGUUAGCA | – | – | 0.0307 µM | 0.0195 µM |
| AUGGUUCGGUCAGGAUAUCGUAGAUUGAAUAGUAUGAUUUACAUGAGGAUCACCCAUGUUACAUACGAGAAGGGACCGAAUCAU | – | – | 0.0155 µM | 0.0104 µM |
| AAGGAUAGAGGAUAUACAUAGAUACAGAUUCAUGUGGUCCUACAUGAGGAUCACCCAUGUAGAAGGCUAUCCUA | – | – | 0.24 µM | 0.0568 µM |
| CCGGAGACGGGUAGCCUGACAUGAGGAUCACCCAUGUAAUACGAGGAUAUGGAUCCUAAUUGGAUCCAGAAGGUGUCAGGCUAC | 0.908 µM | 0.729 µM | – | – |
| AGAUGGCGAGGAUAUACAUGAGGAUCACCCAUGUGAGAGAAAAGAGUGAGGAAGAAAAGUAGAAGGCGCUGUCA | – | – | 0.0806 µM | 0.13 µM |
| AUGUAGAACGUAGGAUAUCAAUGAGGAUCACCCUGAGAAGGACGUGAGGACAUGAGGAUCACCCAUGUGGAUCACCCAUGUCAU | – | – | 0.16 µM | 0.134 µM |
| CAGUAGAUCCGAGGAUAUACAAUCCGGAAACGGUACAUGAGGAUCACCCAUGUAGAAGGCGGAUCUACAGGUACUAAAGUACCG | – | – | 0.00637 µM | 0.00959 µM |
| AUCCUGCGAGGAUAUACAUAGUGACGUCUGUUAGGUCUCAAACAUGAGGAUCACCCAUGUAGAAGGUGCGUCAC | – | – | 0.0194 µM | 0.0182 µM |
| UCGAAACAUGAGGAUCACCCAUGUGCUCACGACAUAGGAUAUACUAGCUCGAAGAGCUGCGUAGAAGGGUGAAGUG | 0.0459 µM | 0.0268 µM | – | – |
| UGAAUCUAGUAAGGAUAUACACGAGAUACAAGUGUAGAAGGUACUUACAUGAGGAUCACCCAUGUAUACAUGGAUAAUAGAUAU | 0.291 µM | 0.182 µM | – | – |
| AUAUUUUUGUAGAAGGUACGUGAUUAGUCAAAGUAAGGAUAUACUGACAUGAGGAUCACCCAUGUUUUAAUAGUUAACAGUUCU | 0.0129 µM | 0.00801 µM | – | – |
| AAAUAGUUAGGAUAUACAUGAGGAUCACCCAUGUGGACUUAUGGCGAUUAAUUUAGUGGUAGAAGGGACUCAAA | – | – | 0.0538 µM | 0.0514 µM |
| CCUGCACAUGAGGAUCACCCAUGUCAGGAUAUCUCGCCGUCGGCUUGCCGACGGUAUUAGAGAAGGGACAAGGG | – | – | 0.0234 µM | 0.029 µM |
| GUGUAGAUAGGAUAUGCUUUGAGCUUAUGAGAGUAUGCUCGACAUGAGGAUCACCCAUGUAGAAGGGUUUACAC | – | – | – | 0.0525 µM |
| GUCUCGUCAGGAUAUGACGCUACAUUUUUUUUUUAGAAGAGUCAGAAGGGACAUGAGGAUCACCCAUGUGAUUC | – | – | 0.288 µM | 0.218 µM |
| AAUAUAUUAAGUGAGGAUAUCAUAGAAAAAACAUGAGGAUCACCCAUGUGGGAAACCUGGUCGGGUGAGAAGGCACUUAAUAUAU | 0.992 µM | 0.0884 µM | – | – |
| AAAUAGAUACAUGAGGAUCACCCAUGUUAAUAGGUGUUUGUCAGAAGGCAUUAUGAGAGAAUUAAUGAGGAUAUGAAAUAUGAU | 0.0393 µM | 0.0227 µM | – | – |

| Sequence | apparent Kd [1] | apparent Kd [2] | apparent Kd [3] | apparent Kd [4] |
| --- | --- | --- | --- | --- |
| AGUAACAGAGGAUAUACUAUUUUAUGUGUUUAUUGUUUUAAACAUGAGGAUCACCCAUGUAGAAGGCUGAAUAA | – | – | 0.0294 µM | 0.0405 µM |
| GAUAGUCCUGAGAAGGACAUGAGGAUCACCCAUGUGAUUAUACCAGUGCAAUGAAAGCACUGGAUGUAGGAUAUCAGGACUAUC | – | – | 0.0153 µM | 0.0961 µM |
| AAAGUGUUAGGAUAUGUGAAGGCGUCUGAUAGACGAGGCCUGCAGAAGGGACAUGAGGAUCACCCAUGUAAAAA | – | – | 0.0568 µM | 0.026 µM |
| GGACAGUAAGGAUAUUGAGUCGGACAACGCCGACAGCUAGUCGAGAAGGUACAUGAGGAUCACCCAUGUCAAGU | – | – | 0.0198 µM | 0.018 µM |
| UUAAUUUGAGGAUAUACAUUUAACCACAUGAGGAUCACCCAUGUAAUAUCAUGUAUUUGUGUAGAAGGCAGAAUGC | – | – | 0.0188 µM | 0.0175 µM |
| ACAUGCGGAUGAGGAUAUUCAUCCAUGAGGAUAGAAGAAGGCAUACAUGAGGAUCACCCAUGUAUACGCAUGAGGAUCCCUUAU | – | – | 0.0236 µM | 0.0287 µM |
| CUAUAGAUAUCAGGAUAUCUAUUUCCUACAUGAGGAUCACCCAUGUAGAUGAUCACCCAUGUAAAGGAGAAGGGAUAUCUAUAG | 0.361 µM | 0.169 µM | – | – |
| GUAUGUAAGGAGAAGGGCUACUGGUUGAAACCUGCGGCCUCUGGAACAUGAGGAUCACCCAUGUAGCAGGAUAUCCUUGCGUGA | – | – | 0.222 µM | 0.0229 µM |
| UCGUACAUUCGAGGAUAUCGGUGAUAAAUAAUACGAGAAGGCGAUUGUGGGCAUAACGCCUUAGACAUGAGGAUCACCCAUGUA | 0.0756 µM | 0.0515 µM | – | – |
| CGUUCACAUGAGGAUCACCCAUGUCAGAUUUGGUCAGGAUAUGGUCUGCUUUCGCUAUUUCCAGAAGGGACUUUUG | 0.0286 µM | 0.0248 µM | – | – |
| CUUCGUGAUGCAGGAUAUGUUUGCUUUUUGCGCACAGAAGGGCAUCACAUGAGGAUCACCCAUGUGAGUAGAAAACCGUGGAAA | – | – | 0.0141 µM | 0.0793 µM |
| UUUUAACAUGAGGAUCACCCAUGUGAGGAUAUCGAAAUUUAUAUUUAUAUUUAUAUUUCGAGAAGGCACAUUUU | – | – | 0.176 µM | 0.156 µM |
| GUGCACAUUCGAGGAUAUCGGAGAGAGAUCCUUCGAGAAGGCGAUUCAUGCUGUAUUAUCCUGGACAUGAGGAUCACCCAUGUG | 0.199 µM | 0.127 µM | – | – |
| ACGUAUCAUGUAGGAUAUGGCCCAGGAACUUGGUCAGAAGGACAUGAGGAUCACCCAUGUAGAGUAUGUUAGGAUGACGUAUGC | – | – | 0.0929 µM | 0.173 µM |
| CGCAGUACUUAGGUACCACACAUGAGGAUCACCCAUGUAUCACAGGAUAUGCAUGAUAUAUUCAGGCAGAAGGGUGAUCUUACC | 0.0797 µM | 0.318 µM | – | – |
| ACAAAUGGAGGAUAUACAUGAGGAUCACCCAUGUUUAUCCUACAUAUGUGAUCCUCAUGUAGAAGGCCAUAUGA | – | – | 0.011 µM | 0.0106 µM |
| UUACCUCAUGAGAAGGACAUGAGGAUCACCCAUGUAGGAUAUCGUGGGACACUGGAAUUGAAUCUUCGGAUUCAAUAACUGUAU | 0.349 µM | 0.0262 µM | – | – |
| UCUAUGUAAGAGAAGGAGGACUUCAUGAGGAUCACCCAUGUGUUAGUACUUAGGAUAUUUGACAACAUGAGGAUCACCCAUGUC | 0.0657 µM | 0.0617 µM | – | – |
| UAUCUAGGCGAAGGAUAUCCGUCGCGAGAUACUGGAGAAGGUCGCCUUGAUACAUGAGGAUCACCCAUGUGGCGGGUGAACCAA | – | – | 0.0379 µM | 0.0164 µM |
| GGAGCUCCUGACAUGAGGAUCACCCAUGUUCACUUAUUAAAUCAGGAUAUCGUCUCGAAACGAGACGAGAAGGGAUAUGCUCCU | 0.00767 µM | 0.00701 µM | – | – |
| CACUGCAAUGUAGGAUAUCGACUGGAUAACAGUCGAGAAGGACAUGAGGAUCACCCAUGUCAUCCUAAUAAUAAAUAAGCAGUG | – | – | 0.0153 µM | 0.0192 µM |
| GCCAGUUAUGUAGGAUAUGCGCGGCGAGCCUGUGCAGAAGGACAUGAGGAUCACCCAUGUGUUGCGGUCUGAGUACUGAUCGCU | – | – | 0.03 µM | 0.221 µM |
| AGAUGGUAUAUAGGAUAUCAUGUGCAAACAUGAGGAUCACCCAUGUAGAGACGUCAGUCUAAUAAUGAGAAGGAUAUACCAUCU | 0.0371 µM | 0.00997 µM | – | – |
| GCAGGCGACCAGAAGGGUGACAUGAGGAUCACCCAUGUAGAUGUGUUCCCGCUUGGGAACCGUCCACAGGAUAUGGUUGGUUAU | 0.0511 µM | 0.0538 µM | – | – |
